NR2E3 ag-1 = NR2E3 agonists in two-hybrid cells, primary screen, cell-based, luminescence, CHO-S, Gal4-NCOR/VP16-NR2E3 | Photoreceptor-specific nuclear receptor (Homo sapiens), Q9Y5X4 | luciferase | inhibition of corepressor binding, % at 3.98 µM | actives 0.35% (n = 360,000) | AID 602229, 2012;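 active = inhibition above the mean of all tested compounds plus 3 SD, cut at about 70% in these data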;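 note: higher means lower luciferase signal from less NR2E3 corepressor binding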
Env fusion inh = inhibitors of HIV-1 Env-driven cell-cell fusion, primary screen, HeLa-JRFL effector, CEM21 target cells, luciferase | inhibition, % at 12.3 µM | actives 1.1% (n = 360,000) | AID 651610, 2012;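 active = mean replicate inhibition score of at least 50 and every replicate individually at or above 50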
NR2E3 ag-2 = inhibitors of NR2E3-RetCOR corepressor binding, primary screen, NR2E3 agonist project, biochemical, TR-FRET, GST-NR2E3, biotin-RetCOR. Photoreceptor-specific nuclear receptor (Homo sapiens), Q9Y5X4. 1536-well. inhibition of corepressor binding, % at 4.78 µM. actives 0.12% (n = 320,000). AID 2300, 2010;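 active = percent inhibition above the cutoff of mean plus 3 SD of all tested compounds, set per screening campaign, cut at about 20% in these data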
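system = GST-tagged NR2E3 plus biotinylated RetCOR corepressor | input = 1.35 nM GST-NR2E3 | also added = 7 nM biotin-RetCOR | schedule = 5 h incubation at 4 °C | measured by = TR-FRET with europium anti-GST and streptavidin-D2, 340 nm excitation | read-out = percent loss of FRET ratio relative to control wells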
GAA850 FXN act = FXN promoter activators, primary screen, cell-based, luciferase luminescence, HEK293 lucGAA850; activation, % at 6 µM; AID 540364, 2011; actives 0.56% (n = 360,000); HEK293 lucGAA850 FXN promoter luciferase reporter, 24 h; percent of 10 µM SAHA response;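 active = activation above the average of all compounds screened plus 3 SD, cutoff fixed separately per campaign, cut at about 7.5% in these data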
V-ATPase pHluor = regulators of yeast V-ATPase proton pumping, primary screen, pHLuorin cytosolic pH fluorescence; S. cerevisiae; response, % at 10 µM; actives 0.37% (n = 350,000); AID 504577, 2011; in the data active = response mostly above about 7.3%, no sharp cut-off; inactive = mostly below about 5.4%; note: actives read high
GalR3 antagonist = GalR3 antagonists in HEK293 cells, primary screen, cell-based, fluorescence readout. Galanin receptor type 3 (Homo sapiens), O60755. HEK293 GalR3-CNG cAMP membrane potential fluorescence; galR3 body fused to GalR1 C-terminus. inhibition, % at 3 µM. actives 0.44% (n = 360,000);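 active = inhibition above the screen-wide average plus 3 SD, cut at about 13% in these data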;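 note: forskolin and galanin both at EC90 stimulate the cells; cAMP rise reported by CNG channel membrane potential dye signal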
Target sequence (O60755 1-299 limits assumed): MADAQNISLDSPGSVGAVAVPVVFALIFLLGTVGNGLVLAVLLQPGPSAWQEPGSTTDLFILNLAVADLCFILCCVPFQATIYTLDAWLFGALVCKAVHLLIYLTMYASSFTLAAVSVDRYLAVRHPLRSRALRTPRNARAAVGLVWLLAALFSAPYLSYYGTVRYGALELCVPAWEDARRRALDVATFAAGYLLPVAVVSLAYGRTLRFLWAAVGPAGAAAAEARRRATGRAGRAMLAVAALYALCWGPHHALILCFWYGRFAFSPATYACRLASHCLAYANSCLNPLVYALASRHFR
GalR3 conf = GalR3 antagonist hit confirmation, cell-based, fluorescence, triplicate. AID 652245, 2013. inhibition, % at 3 µM. HEK293 GalR3 CNG cAMP biosensor, membrane potential fluorescence; galR3 fused to GalR1 carboxy tail; challenged with forskolin and galanin at EC90. actives 59% (n = 1,600). shares compounds with GalR3 antagonist;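 active = inhibition above the primary screen's cutoff, the mean inhibition of all screened compounds plus 3 SD, cut at about 13% in these data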
CNG parental = nonspecific cAMP agonists in parental HEK-CNG cells, counter-screen for GalR3 antagonist project, cell-based, fluorescence, high throughput | shares compounds with GalR3 antagonist | HEK293-CNG parental cells, cAMP membrane potential fluorescence; normalised: DMSO wells 0%, forskolin wells 100% | activation, % at 3 µM | actives 10% (n = 1,600) | AID 652268, 2013; in the data active = activation above about 1.3%
Hits are given with their value. Compounds with a hit are over-represented: about 2.2% of the library has one in this group of screens.

COc1cccc(C2=CC(=O)CC(C)(C)C2)c1OC was read as NR2E3 ag-1 inactive, Env fusion inh inactive, NR2E3 ag-2 inactive, GAA850 FXN act inactive, V-ATPase pHluor inactive and GalR3 antagonist inactive.
Screening COc1ccc(C(=S)N2CCCCCC2)cc1 returned NR2E3 ag-1 inactive, Env fusion inh inactive, NR2E3 ag-2 inactive, GAA850 FXN act inactive, V-ATPase pHluor inactive, GalR3 antagonist 12.7, GalR3 conf inactive and CNG parental inactive.
COc1cc2c3c(c1)C(C)=CC(C)(C)N3C(=O)C2=O was read as NR2E3 ag-1 inactive, Env fusion inh inactive, NR2E3 ag-2 inactive, GAA850 FXN act inactive, V-ATPase pHluor inactive, GalR3 antagonist 14, GalR3 conf inactive and CNG parental inactive.
CC(Sc1ccc2ccccc2n1)C(=O)O (stereo not drawn) was read as NR2E3 ag-1 inactive, Env fusion inh inactive, GAA850 FXN act inactive, V-ATPase pHluor inactive and GalR3 antagonist inactive.
COc1ccc(/C=C/C(=O)O)cc1S(=O)(=O)N1CCc2ccccc2C1 was read as NR2E3 ag-1 inactive, Env fusion inh inactive, NR2E3 ag-2 inactive, GAA850 FXN act inactive, V-ATPase pHluor inactive, GalR3 conf inactive and CNG parental inactive.
`COCC(=O)N(C)C[C@H]1Oc2cc(C#CCC(C)C)ccc2S(=O)(=O)N([C@H](C)CO)C[C@@H]1C` gave Env fusion inh inactive.
For Cc1ccc(S(=O)(=O)N[C@@H]2CC[C@@H](CC(=O)N3CCC(Cc4ccccc4)CC3)O[C@H]2CO)cc1 the results were Env fusion inh inactive.
For Cc1nc(SCc2nc3ccc(C(=O)c4ccccc4)cc3[nH]2)c2oc3ccccc3c2n1 the results were NR2E3 ag-1 inactive, Env fusion inh inactive, GAA850 FXN act inactive, V-ATPase pHluor inactive, GalR3 antagonist 14, GalR3 conf 22 and CNG parental inactive.
COc1cc2c(cc1OC)-c1cc(Nc3cccc(C)c3)nc(=O)n1CC2 was read as NR2E3 ag-1 inactive, Env fusion inh inactive, NR2E3 ag-2 inactive, GAA850 FXN act inactive, V-ATPase pHluor inactive, GalR3 antagonist 53, GalR3 conf 59 and CNG parental inactive.
For CCCN(CC(=O)Nc1ccc(Cl)cc1Cl)Cc1cc(=O)n2ccsc2n1 the results were NR2E3 ag-1 inactive, Env fusion inh inactive, NR2E3 ag-2 inactive, GAA850 FXN act inactive, V-ATPase pHluor inactive, GalR3 antagonist 17, GalR3 conf 24 and CNG parental inactive.
`Cc1ccccc1Nc1c(-c2cccnc2)nc2ccccn12` gave NR2E3 ag-1 inactive, Env fusion inh inactive, NR2E3 ag-2 inactive, GAA850 FXN act inactive, V-ATPase pHluor inactive and GalR3 antagonist inactive.
CCCC#Cc1ccc2c(c1)O[C@@H](CN(C)S(=O)(=O)c1cccc(OC)c1)[C@H](C)CN([C@H](C)CO)S2(=O)=O was read as Env fusion inh inactive.
CCN(c1ccccc1)S(=O)(=O)c1ccc(C(=O)Oc2ccc(C(C)=O)cc2)cc1 was read as NR2E3 ag-1 inactive, NR2E3 ag-2 inactive, GAA850 FXN act inactive, V-ATPase pHluor inactive, GalR3 antagonist 14.2, GalR3 conf inactive and CNG parental inactive.

Compound activity: PubChem BioAssay, several laboratories
